Assay results gathered from unrelated publications.
Lines come from different studies, so protocols differ. pIC50: −log10 of the molar value.
Cell line: K562
Observed: cell growth or viability

CCCCCCCCC1=CC2C=CC=CC1C2C1CCCCC1=O (centres unmarked)  pIC50 (flow cytometry): 7.39
COc1ccc(C(=O)/C=C/c2cccc3ccccc23)cc1S(N)(=O)=O  GI50 (SRB; 48 h): 1.7 µM
COc1ccccc1S(=O)(=O)Nc1ccc2c(c1)CN(C)C(=O)N2  GI50 (ATP luminescence): > 20 µM
COC(=O)CCC1=CC2C=CC=CC1C2C1CCCCC1=O (centres unmarked)  pIC50 (flow cytometry): 7.21
CNC(=O)c1cc(OC)cc2c(N3CCc4c(cc(Cn5ccnc5)cc4-c4cn(C)nc4C(F)(F)F)C3=O)ccnc12  GI50 (ATP luminescence; 5 days): 9.7 µM
COc1ccc(C(=O)/C=C/c2ccc3c(c2)OCCO3)cc1S(N)(=O)=O  inhibition (SRB; 10 µM): 83%
COc1ccc2nccc(N3CCc4c(cc(Cn5ccnc5)cc4-c4cn(C)nc4C(F)(F)F)C3=O)c2c1  GI50 (ATP luminescence; 5 days): 13 µM
COc1cccc(Oc2ccccc2NC(=O)CNC(=O)c2cccc3ccccc23)c1  GI50 (SRB; 48 h): 0.129 µM
